Measurements collected from several papers.
Each line is one published result; the experiments were not run side by side.

| SMILES | target or system | assay | test system | setting | endpoint | result |
| --- | --- | --- | --- | --- | --- | --- |
| O=C(Nc1ncc([N+](=O)[O-])s1)c1cc(Cl)ccc1Cl | Chikungunya virus | viral replication, luciferase | BHK-21 | 16 h | IC50 | 8.3 µM |
| CCCCCCCCCOc1ccc2[nH]cc(CCN)c2c1 | FaDu | cell growth or viability | – | 72 h | IC50 | 7.3 µM |
| O=C(NCc1ccc(Cl)cc1)C1CC1c1ccccc1 (stereo not drawn) | Chikungunya virus | viral replication, luciferase | BHK-21 | 16 h | IC50 | > 100 µM |
| Cc1c2ccncc2c(C)c2c1[nH]c1ccccc12 | THP-1 | TNF-α release, inhibitor, ELISA | – | 17 h, LPS-stimulated | IC50 | 0.44 µM |
| C[C@H]1COc2c(N3CCN(C)CC3)c(F)cc3c(=O)c(C(=O)O)cn1c23 | Haemophilus influenzae | microbial growth | – | – | MIC | > 4 µg/mL |
| Cc1cc(C(C)(C)C)c(O)c(C(C)(C)C)c1 | – | DPPH scavenging, absorbance | – | 30 min | IC50 | 308 µM |
| O=C(Nc1ncc([N+](=O)[O-])s1)c1cccnc1 | Chikungunya virus | viral replication, luciferase | BHK-21 | 16 h | IC50 | > 100 µM |
| O=c1c(O)c(-c2ccc(O[C@@H]3O[C@H](CO)[C@@H](O)[C@H](O)[C@H]3O)c(O)c2)oc2cc(O)cc(O)c12 | – | DPPH scavenging, absorbance | – | – | IC50 | 28.5 µg/mL |
| COc1c(N2C[C@@H]3CCCN[C@@H]3C2)c(F)cc2c(=O)c(C(=O)O)cn(C3CC3)c12 | Haemophilus influenzae | microbial growth | – | – | MIC | > 4 µg/mL |
| O=C1O[C@H]([C@@H](O)CO)C(O)=C1O | – | DPPH scavenging | – | – | IC50 | 10.2 µM |
| O=C(O)c1cn(C2CC2)c2cc(N3CCNCC3)c(F)cc2c1=O | Haemophilus influenzae | microbial growth | – | – | MIC | > 4 µg/mL |
| Cc1ccc(C2CC2C(=O)NC(C(N)=O)c2ccccc2)cc1C (stereo not drawn) | Chikungunya virus | viral replication, luciferase | BHK-21 | 16 h | IC50 | > 100 µM |
